Screening data from PubChem.
L major viab – Leishmania major promastigote growth inhibition. Leishmania major promastigotes, resazurin fluorescence viability. inhibition, % at 10 µM. 200,000 tested, 9% active. AID 1063; in the data active means inhibition above about 50%;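 further: promastigotes grown with compound for 44 hours at 28 °C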
ROMK primary – modulators of human ROMK potassium channel. B-score at 10 µM. P48048. Tet-inducible ROMK, thallium flux fluorescence; actives lie on both sides. 130,000 tested, 2% active;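 active means signal ratio slope over the read window, or its plate-corrected B-score, at least 3 SD from the plate mean, either direction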;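 further: B-score of the F/F0 ratio slope over 7 to 12 s after thallium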
WT yeast gro inh – growth inhibition of WT yeast, mitochondrial fusion screen. 190,000 tested, 2.1% active. mitochondrial fusion phenotypic screen, WT strain. AID 1362. inhibition, % at 10 µM; in the data active means inhibition above about 58%; tested in S. cerevisiae
Cl transport mod – modulators of human KCC2 chloride dependent transport | KCC2 cells, thallium flux FluoZin-2 fluorescence | AID 1456 | 190,000 tested, 2.2% active | B-score of Tl+ flux slope (higher = more flux/activation; lower = inhibition) at 10 µM | Q9H2X9;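 active means thallium flux slope and its plate-corrected score both differing from the plate sample mean at a set confidence after two filtering rounds, in either direction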;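 further: slope of fluorescence scaled to starting intensity during 10 to 20 s after thallium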
Target sequence (Q9H2X9 whole entry, looked up): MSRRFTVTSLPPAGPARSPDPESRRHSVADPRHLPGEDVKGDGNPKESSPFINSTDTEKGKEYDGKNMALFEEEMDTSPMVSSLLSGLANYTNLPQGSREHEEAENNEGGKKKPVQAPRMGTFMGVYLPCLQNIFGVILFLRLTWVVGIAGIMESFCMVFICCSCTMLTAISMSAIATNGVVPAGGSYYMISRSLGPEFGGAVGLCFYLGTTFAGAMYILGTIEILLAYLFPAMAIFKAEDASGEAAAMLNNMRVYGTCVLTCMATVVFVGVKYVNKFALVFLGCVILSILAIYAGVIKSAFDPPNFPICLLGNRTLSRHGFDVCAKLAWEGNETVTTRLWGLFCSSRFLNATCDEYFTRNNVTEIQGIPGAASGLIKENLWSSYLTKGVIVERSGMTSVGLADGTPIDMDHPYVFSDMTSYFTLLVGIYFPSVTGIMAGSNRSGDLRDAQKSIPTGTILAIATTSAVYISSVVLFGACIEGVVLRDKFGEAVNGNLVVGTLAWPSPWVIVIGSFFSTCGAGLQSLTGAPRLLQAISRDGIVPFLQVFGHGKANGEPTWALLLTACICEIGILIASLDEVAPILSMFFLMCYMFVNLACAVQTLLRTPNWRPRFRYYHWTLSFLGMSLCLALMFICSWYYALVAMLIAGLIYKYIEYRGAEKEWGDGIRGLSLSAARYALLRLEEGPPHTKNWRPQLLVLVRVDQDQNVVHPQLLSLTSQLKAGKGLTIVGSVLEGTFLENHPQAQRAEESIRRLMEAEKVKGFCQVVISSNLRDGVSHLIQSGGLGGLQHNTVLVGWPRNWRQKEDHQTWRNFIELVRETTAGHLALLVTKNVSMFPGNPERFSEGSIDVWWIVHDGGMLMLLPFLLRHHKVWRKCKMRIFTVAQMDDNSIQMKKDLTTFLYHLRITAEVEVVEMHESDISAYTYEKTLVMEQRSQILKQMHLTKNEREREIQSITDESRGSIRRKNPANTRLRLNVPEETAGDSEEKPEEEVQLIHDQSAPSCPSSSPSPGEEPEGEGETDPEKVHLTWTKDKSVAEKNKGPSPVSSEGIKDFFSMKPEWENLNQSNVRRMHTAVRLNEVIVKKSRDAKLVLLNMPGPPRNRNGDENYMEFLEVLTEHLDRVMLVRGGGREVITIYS
Diaphorase inh – inhibits diaphorase or chemically oxidizes, flagging diaphorase assay artifacts. inhibition, % at 20 µM. diaphorase resazurin-to-resorufin fluorescence, NADH, 16 min; bacterial (C. kluyveri) enzyme, not human. 190,000 tested, 0.69% active;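 active means primary screen inhibition at 20 µM above a set limit, cut at about 50% in these data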;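 further: plate controls were DMSO with full reaction for no effect and wells lacking NADH for full effect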
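controls = No-NADH positive control and DMSO neutral control | system = Clostridium kluyveri diaphorase enzyme | timing = reaction incubation of 16 min at room temperature | signal = resorufin fluorescence 544/590 nm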
Diaphorase act – diaphorase activation or chemical reduction counter-screen; AID 1229; 190,000 tested, 0.005% active; activation factor at 20 µM; Diaphorase/resazurin coupled assay, resorufin fluorescence, 16 min; stronger effect = higher value; 1 = vehicle wells, 0 = NADH-free wells;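 active means diaphorase activity raised at least twofold by the compound at 20 µM; inactive means activation factor below 2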
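Test system: Clostridium kluyveri diaphorase, purified enzyme; input: enzyme 0.07 U/mL final; buffer or medium: 50 mM HEPES pH 7.4 with 4.542 mM MgCl2, 0.005% Tween 20; also added: 0.114 mM NADH and 0.1 mM resazurin, final amounts; schedule: 16 min enzyme reaction, ambient temperature; technique: fluorescence of resorufin, 544 nm excitation, 590 nm emission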
* marks the source's active call; other numbers are inactive results; nt = no result given. Shown are actives, neighbours in structure and some others; about 12% of the full set was active somewhere.

SMILES	L major viab	ROMK primary	WT yeast gro inh	Cl transport mod	Diaphorase inh	Diaphorase act
O=C(CSc1nnc2ccccn12)NNC(=O)c1ccc(F)cc1	-3	0.51	11	-0.013	0	1
COc1ccc(CC2(CO)CCN(Cc3nc(C(C)C)cs3)CC2)cc1	91*	0.38	3	0.89	9	0.9
O=C(CCc1nnc(CCCCc2ccccc2)o1)N1CCCC(O)C1 (stereo not given)	nt	nt	nt	-1.3	nt	nt
CCN(CC)C1=NS(=O)(=O)c2cc([N+](=O)[O-])ccc21	100*	0.42	-16	1.1	5	0.9
Cc1nn(-c2ccccc2)c(Cl)c1/C=N/NS(=O)(=O)c1ccc(Br)cc1	-5	0.55	58*	-1.7	31	0.7
O=C(NC(NCc1cccnc1)C(Cl)(Cl)Cl)c1cccc2ccccc12 (stereo not given)	84*	-0.75	-3	0.17	6	0.9
CCCC(=O)Nc1cc(C(=O)O)ccc1Sc1ccccc1	-9	-1.8	14	-1.2	36	0.6
CCOc1ccc2nc(NC(=O)c3c([N+](=O)[O-])cnn3CC)sc2c1	63*	0.4	5	0.48	11	0.9
COC(=O)Nc1ccc(Cc2ccncc2)cc1	-4	1.1	5	0.0047	11	0.9
COc1ccc(/C=N/N=C2\SC(CC(=O)O)C(=O)N2c2ccccc2)cc1 (stereo not given)	39	-2.3	-21	-0.22	1	1
Cc1nn(-c2nc3ccccc3s2)c(N)c1Sc1ccc(F)cc1	-4	nt	1	0.74	6	0.9
C=CCC(O)(CC=C)C(C)N (stereo not given)	-5	0.88	-13	1.5	8	0.9
Cc1ccc2nsnc2c1N(S(C)(=O)=O)S(C)(=O)=O	-1	1	10	-0.63	22	0.8
Cc1cccc(-c2nc3cc(NC(=O)C4CCCO4)ccc3o2)c1 (stereo not given)	75*	nt	39	0.44	13	0.9
Cc1occc1C(=O)NNC(=O)C(c1ccccc1)c1ccccc1	2	-0.0065	10	nt	14	0.9
CCn1c2ccc(/C(C)=N\O)cc2c2cc(/C(C)=N\O)ccc21	54*	nt	-3	0.075	8	0.9
CCN(CC)c1ccc(/C=N/Nc2nn[nH]n2)cc1	nt	nt	nt	-0.72	nt	nt
CN1CCN(C(=O)c2ccccc2NC(=O)c2cccs2)CC1	-5	nt	-12	0.7	8	0.9
CC(C)(C)NC(=O)CSC(=Nc1cccc(F)c1)NC#N	17	nt	9	-0.33	10	0.9
O=C(CNC(=S)N(Cc1ccccc1)Cc1ccccc1F)NCCc1ccccc1	27	-0.052	64*	-0.5	2	1
O=C(c1ccco1)N1CCC(c2ccccc2)C1 (stereo not given)	-6	-0.37	-14	nt	8	0.9
CC(O)CC(C(=O)NNc1ccccc1)C(=O)NNc1ccccc1 (stereo not given)	63*	0.69	53	-0.017	13	0.9
O=C(NC1CCCCC1)N1CCCc2ccccc21	24	nt	-1	-0.071	11	0.9
O=C(O)c1ccc(/C=N/NC(=O)c2cc(-c3ccc4c5c(cccc35)CC4)n[nH]2)cc1	13	nt	-12	-2.2	68*	0.3
CCCCN(CC)CCCNC(=O)CN1C(=O)CSc2ccc(S(=O)(=O)N3CCOCC3)cc21	4	0.15	-10	0.044	21	0.8
SMILES	L major viab	ROMK primary	WT yeast gro inh	Cl transport mod	Diaphorase inh	Diaphorase act
Cc1ccc(-c2cccc(C3CC=CC4C3C(=O)N(Cc3ccccc3)C4c3ccc(C(F)(F)F)cc3)c2)cc1 (stereo not given)	nt	nt	nt	0.97	nt	nt
O=S(=O)(Nc1cccc(-c2nc3cccnc3s2)c1)c1ccc2c(c1)OCCO2	8	nt	68*	0.064	39	0.6
CCN(CC)C(=O)NC1CCCCCCC1	10	-0.47	9	0.27	6	0.9
CC(=O)c1ccc(NS(=O)(=O)c2ccc(C(C)(C)C)cc2)cc1	41	-0.21	9	-0.6	38	0.6
CCOC(=O)C1=C(CSc2nc3ccccc3s2)NC(=O)NC1c1cccc([N+](=O)[O-])c1 (stereo not given)	11	0.62	12	-0.68	12	0.9
CN(C)C(=O)c1cc(C(=O)c2ccccc2Cl)c[nH]1	-1	0.076	2	1.8	1	1
CSC(=S)N/N=C(\C)c1ccc(Br)cc1	-3	3.1*	68*	84*	31	0.7
CC(C(=O)NC(C)(C)C)N(Cc1cccs1)C(=O)CCN1CCc2ccccc21 (stereo not given)	26	-0.18	16	2.6	8	0.9
C/C(=N\NC(N)=S)C1C2C3CC4C5CC(C42)C1C53 (stereo not given)	100*	-1.3	66*	0.99	5	0.9
CCOc1cc(CNCCSc2nnnn2C)cc(Br)c1OCc1ccccc1	19	0.3	1	-0.69	20	0.8
CC(=O)c1cccc(NC(=S)NC(=O)c2ccc(Br)cc2)c1	54*	0	6	1.5	9	0.9
CC(=O)c1ccccc1N(C(=O)c1ccco1)C(C(=O)NC1CCCC1)c1ccc(N2CCOCC2)cc1 (stereo not given)	-6	0.82	-2	-0.0028	9	0.9
N/C(=N\c1nc(CSc2ccccn2)cc(=O)[nH]1)Nc1ccc(Cl)cc1Cl	nt	nt	nt	0.08	nt	nt
COc1cc(/C=N/NC(=O)c2ccc(CN(C)S(=O)(=O)c3ccc(C)cc3)cc2)ccc1O	-6	-0.011	1	-0.19	0	1
COc1ccccc1N1CSC2=C(C#N)C(c3ccc(SC)cc3)CC(=O)N2C1 (stereo not given)	0	nt	15	0.79	65*	0.4
CCC(=O)N1CCC2(CC1)Oc1ccc(Cl)cc1C(=O)C21CC(c2ccc(Cl)cc2)=NO1 (stereo not given)	nt	nt	nt	0.48	nt	nt
Cc1ccc(N2CCN(CC(O)COC3CCCCC3)CC2)cc1 (stereo not given)	97*	nt	7	1.7	12	0.9
CCC(C)N(CC(=O)Nc1cccc(C)c1C)C(=O)CCl (stereo not given)	64*	-3.1	12	0.55	15	0.9
CN1C(=O)S/C(=C\c2ccccc2OCc2ccc(C(=O)O)cc2)C1=O	10	-0.072	-1	-2.4	-1	1
CCC(C)C1=CC(=Nc2c(C)n(C)n(-c3ccccc3)c2=O)C=C(C(C)CC)C1=O (stereo not given)	-2	0.58	20	-0.024	68*	0.3
